# Results as given in ChEMBL document CHEMBL1142097, “EthA, a common activator of thiocarbamide-containing drugs acting on different mycobacterial targets” (Antimicrob Agents Chemother, 2007).
# Assays:
# [1] = test system: Mycobacterium tuberculosis variant bovis BCG; test: Antimycobacterial activity against Mycobacterium bovis BCG Pasteur with pMV261 vector; format: functional
# In short: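 Agar MIC on Middlebrook 7H9 or 7H11 with OADC (ADC substituted for isoxyl-type drugs) plus graded drug levels; serial 10-fold dilutions of actively growing culture plated, incubated 37°C for 10–14 days; MIC = lowest concentration blocking 99% of growth. Recombinant Pasteur strains selected with 25 μg/ml kanamycin; ethR::hyg mutant carries a hygromycin-marked transposon in ethR.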
# [2] = Drug metabolizing activity of Mycobacterium bovis BCG recombinant ethA expressed in Escherichia coli; format: ADME; details: mycobacterium tuberculosis variant bovis bcg
# In short: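 N-terminal His6-tagged EthA expressed in E. coli (1 mM IPTG, 22°C, 24 h), Ni2+ affinity-purified with bound FAD. Drug incubated at 37°C for 1 h in 50 mM Tris-HCl pH 7.4, 100 mM KCl, 200 μg/ml BSA, 4 mM NADPH, 8 μg EthA.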
smiles,measurement,setting,value
COc1ccc(/C(C)=N/NC(N)=S)cc1,MIC,[1],0.25 µg/mL
CC(C)CCSc1ccc(NC(=S)Nc2ccc(SCCC(C)C)cc2)cc1,Activity,[2],7.37 µmol/min/mg
same,MIC,[1],40 µg/mL
CC(=O)Nc1ccc(/C=N/NC(N)=S)cc1 [AMITHIOZONE],MIC,[1],0.5 µg/mL
CCc1cc(C(N)=S)ccn1 [ETHIONAMIDE],MIC,[1],2 µg/mL
NC(=S)N/N=C/c1cccnc1 [NICOTHIAZONE],MIC,[1],10 µg/mL
CC(C)CCOc1ccc(NC(=S)Nc2ccc(OCCC(C)C)cc2)cc1 [TIOCARLIDE],Activity,[2],7.56 µmol/min/mg
same,MIC,[1],0.25 µg/mL
